# Source: PubChem
# In the library only some 2.4% were active in any assay of this set; here they are far more common.
# MPTP block – permeability transition pore inhibition | isolated mouse mitochondria, Ca2+ swelling absorbance, 30 min | inhibition, % at 10 µM | actives 1.4% (n = 360,000);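 active = inhibition of 50% or more, scaled per plate between neutral and stimulator controls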;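 note: 0% = DMSO wells given calcium and 100% = 1 mM EGTA wells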
# aDG glyco act – increases alpha dystroglycan glycosylation. Pro5-aDG cells, alpha-DG glycosylation AlphaScreen (IIH6); 0% Pro5, 100% B10-LARGE cell signal. activation, % at 10 µM. actives 0.22% (n = 360,000). AID 624168;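 active = activation of at least 8% versus controls, or a plate z-score of at least 8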;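 note: Pro5 are CHO cells carrying HIG-tagged alpha-DG that lacks glycosylation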
# Jurkat NFkB inh – lowers PMA/ionomycin-induced NF-kB signal in Jurkat cells; AID 435003; actives 0.53% (n = 330,000); PMA/ionomycin-induced NF-kB luciferase reporter, luminescence; inhibition, % at 4 µM; in the data active = inhibition above about 50%
# 697 NFkB inh – inhibitors of the PMA/ionomycin-induced NF-kB reporter in 697 B cells. 697 B-cell NF-kB luciferase reporter, 16 h. actives 0.33% (n = 330,000). inhibition, % at 4 µM. AID 435022; in the data active = inhibition above about 35%
# NR2E3 ag-1 – activates human photoreceptor nuclear receptor NR2E3; inhibition of corepressor binding, % at 4.78 µM; actives 0.12% (n = 320,000); Q9Y5X4; AID 2300; GST-NR2E3/biotin-RetCOR TR-FRET, 1536-well;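 active = percent inhibition above the cutoff of mean plus 3 SD of all tested compounds, set per screening campaign, cut at about 20% in these data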;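 note: 0% = DMSO wells and 100% = biotin wells as full block of FRET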
# Target sequence (Q9Y5X4 whole entry, looked up): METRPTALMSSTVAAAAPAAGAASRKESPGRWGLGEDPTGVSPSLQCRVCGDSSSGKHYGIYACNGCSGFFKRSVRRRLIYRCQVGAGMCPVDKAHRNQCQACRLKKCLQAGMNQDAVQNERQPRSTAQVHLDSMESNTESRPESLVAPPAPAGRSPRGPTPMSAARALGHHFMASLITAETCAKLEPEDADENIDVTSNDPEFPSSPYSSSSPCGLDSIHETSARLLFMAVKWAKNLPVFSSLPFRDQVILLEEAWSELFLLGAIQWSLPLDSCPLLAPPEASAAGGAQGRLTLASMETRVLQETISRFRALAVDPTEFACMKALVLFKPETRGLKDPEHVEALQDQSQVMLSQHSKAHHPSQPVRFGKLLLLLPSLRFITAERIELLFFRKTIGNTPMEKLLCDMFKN
#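 Material: NR2E3–RetCOR corepressor complex | Quantity: 1.35 nM GST-tagged NR2E3 final | Schedule: 5 h at 4 °C | Replication: Singlicate compound wells | Reagent: RetCOR corepressor, biotinylated, 7 nM | Controls: Biotin wells as high control, 0.6% DMSO wells as low control | Signal: TR-FRET, Eu(K)-anti-GST donor, streptavidin-D2 acceptor, ex 340, em 617/671 nm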
# NR2E3 ag-2 – human photoreceptor-specific nuclear receptor agonism | Q9Y5X4 | CHO-S Gal4-NCOR/VP16-NR2E3 two-hybrid, luciferase | inhibition of corepressor binding, % at 3.98 µM | actives 0.35% (n = 360,000);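 active = inhibition above the mean of all tested compounds plus 3 SD, cut at about 70% in these data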;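 note: 0% = DMSO with NR2E3 transfected cells and 100% = cells lacking NR2E3 construct; higher means lower luciferase signal from less NR2E3 corepressor binding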
# Rh123 counter – membrane potential counter-screen of mitochondrial pore inhibitors. shares compounds with MPTP block. actives 78% (n = 5,000). inhibition, % at 10 µM. isolated mitochondria, Rhodamine 123 fluorescence; in the data active = inhibition above about 22%;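 note: 0% = DMSO vehicle and 100% = positive control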
# MPTP swell DR – MPTP inhibition, dose response swelling confirmation; shares compounds with MPTP block; isolated mitochondria swelling, absorbance; IC50, µM; actives 58% (n = 780); in the data active = IC50 below about 20 µM
# MPTP counter DR – counter-screen for mitochondrial permeability transition pore inhibitors, dose response. shares compounds with MPTP block. IC50, µM. actives 49% (n = 780). isolated mitochondria counterscreen, fluorescence read-out; in the data active = IC50 below about 80 µM
# * hit, by the source's call; i = inactive; . = no result shown.
SMILES,MPTP block,aDG glyco act,Jurkat NFkB inh,697 NFkB inh,NR2E3 ag-1,NR2E3 ag-2,Rh123 counter,others
Cc1cccc(NC(=O)Nc2ccc3c(c2)CCC3)c1,80.2*,0.6,-103.3,-72.9,2.3,-128.8,77.2*,
OCC1CCN(Cc2cn(Cc3ccccc3)nc2-c2cc3ccccc3o2)CC1,52.1*,0.3,7.2,6.7,-0.1,-41.9,-19.6,MPTP swell DR=18*;MPTP counter DR=>80
O=c1[nH]cnc2c1ncn2C1OC(CO)C(O)C1O (stereo unspecified),-3.7,0.1,.,.,.,28.4,.,
O=c1[nH]c(=O)n(Cc2ccco2)c2c1C(C(F)(F)F)(C(F)(F)F)N=C(CCC1CCCCC1)N2,70.5*,0.8,22.8,4.2,-0.7,7.5,89.7*,
CN(Cc1cnn(Cc2ccccc2)c1)C(=O)c1cccc(S(=O)(=O)N2CCOCC2)c1,-0.1,0.2,21.3,-7.9,-1.6,-30.1,.,
Cc1cccc(N=C2NC(=O)S/C2=C\c2ccco2)c1,70.6*,-0.2,9.0,-2.7,-2.2,9.9,54.2*,
CC(C)N(C(=S)Nc1cccc(C(F)(F)F)c1)C(C)c1ccccn1 (stereo unspecified),92.4*,-0.3,-13.2,9.0,-3.9,-15.8,83.3*,
CN1CCN(C(=O)CSc2cc(=O)n(C)c3ccccc23)CC1,2.2,-0.2,13.0,16.0,1.5,-12.6,.,
CCOC(=O)NC(=O)CSc1nc2ccc([N+](=O)[O-])cc2[nH]1,0.1,-0.4,6.1,-0.4,0.5,-10.0,.,
COC(=O)C1=C[C@@H](C(=O)OC)C2C3=C(C(=O)C24CCCCC4)[C@H](C)n2c(=O)n(C)c(=O)n2[C@@H]3C1 (stereo partly specified),0.6,0.1,-39.8,-44.7,6.9,-3.7,.,
CC(=O)c1ccc(NC(=O)Nc2cccc(Cl)c2)cc1,101.2*,0.8,-120.5,-144.6,-0.8,-97.7,88.0*,
COc1cccc(NC(=O)CN(C)C(=O)c2c(-c3ccccc3)noc2C)c1,0.5,-0.1,-14.3,-19.3,-1.7,-15.9,.,
COc1ccc(/C=N\NC(=S)SCN2C(=O)C3CCC(C)(C2=O)C3(C)C)cc1 (stereo unspecified),1.3,-0.2,-6.0,7.6,0.3,-7.0,.,
Nc1c(C(=O)O)cnc2c(-c3ccc(Cl)cc3)cnn12,-0.8,-0.2,-61.3,-144.1,2.5,-84.5,.,
CCOc1cc(CNCc2ccccc2)ccc1OCc1ccc(Cl)cc1,67.7*,1.0,24.1,-14.7,6.4,15.7,73.2*,
Cc1ccc(-c2noc(C3CCCN(C(=O)c4ccc(C(C)(C)C)cc4)C3)n2)o1 (stereo unspecified),61.1*,1.2,12.3,-10.8,7.2,44.5,39.0*,
N#CCCn1c(SCC(=O)NCc2ccco2)nc2ccccc21,74.3*,0.8,18.0,8.9,-1.2,-11.2,-2.2,MPTP swell DR=i;MPTP counter DR=>80
COC(=O)c1c(NC(=O)C2CCCCC2)sc2c1CCN(C(C)C)C2,54.8*,0.3,-0.5,-7.2,3.5,-23.6,-5.3,MPTP swell DR=i;MPTP counter DR=>80
CCN(CC)c1ccc(/C=C(/C#N)c2nc3ccc(C)cc3[nH]2)c(OC(C)C)c1,82.8*,1.2,-18.5,-27.8,-4.0,-0.6,51.7*,
Cc1ccc(C(CNS(=O)(=O)c2ccc(Br)cc2)N2CCN(C)CC2)cc1 (stereo unspecified),77.8*,0.4,2.4,20.9,5.8,-17.4,-16.1,MPTP swell DR=13.3*;MPTP counter DR=>80
Cn1nc(C(F)(F)F)c(-c2cccc(C(F)(F)F)c2)c1NC(=O)Nc1ccc(F)cc1,78.8*,0.2,6.6,-0.2,2.6,11.4,81.7*,
Clc1ccc(C(c2ccccc2)N2CCNCC2)cc1 (stereo unspecified),79.9*,1.0,6.1,18.6,2.1,-0.7,-12.1,MPTP swell DR=6.69*;MPTP counter DR=>80
CCOC(=O)c1c(NC(=O)C2CCCCC2)sc2c1CCN(C(C)C)C2,21.3,-0.2,-16.4,-25.3,-2.5,-17.7,.,
